The values that follow come from ChEMBL document CHEMBL4024754, “Development of Potent, Protease-Resistant Agonists of the Parathyroid Hormone Receptor with Broad β Residue Distribution” (J Med Chem, 2017).

The target of data set [1] is T1, Parathyroid hormone/parathyroid hormone-related peptide receptor (Homo sapiens) (UniProt Q03431).
T1 sequence (whole entry): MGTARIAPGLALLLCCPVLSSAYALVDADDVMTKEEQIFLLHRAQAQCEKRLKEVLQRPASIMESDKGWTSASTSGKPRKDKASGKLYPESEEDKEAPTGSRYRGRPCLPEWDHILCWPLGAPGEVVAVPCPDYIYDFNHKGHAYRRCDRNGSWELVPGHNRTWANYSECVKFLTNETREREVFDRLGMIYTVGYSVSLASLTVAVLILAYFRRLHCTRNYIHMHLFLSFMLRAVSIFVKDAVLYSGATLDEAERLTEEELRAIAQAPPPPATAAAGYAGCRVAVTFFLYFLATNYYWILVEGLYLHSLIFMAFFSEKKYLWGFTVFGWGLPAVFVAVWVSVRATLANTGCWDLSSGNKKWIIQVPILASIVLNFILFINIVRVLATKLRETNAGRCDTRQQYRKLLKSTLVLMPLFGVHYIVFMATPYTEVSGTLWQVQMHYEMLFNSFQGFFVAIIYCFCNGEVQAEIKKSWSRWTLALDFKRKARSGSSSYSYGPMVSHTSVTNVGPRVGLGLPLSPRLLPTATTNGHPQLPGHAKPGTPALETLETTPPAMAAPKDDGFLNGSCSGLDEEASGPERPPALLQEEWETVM
Nature of the data set: Displacement of [125I]-PTH(1 to 34 residues) from R0 state of human PTHR1 expressed in African green monkey COS7 cell membranes incubated for >1 hr in presence of GTPgammaS by gamma radiation method.

In data set [2] the target is T1, Parathyroid hormone/parathyroid hormone-related peptide receptor (Homo sapiens). In words: Agonist activity at human PTH1 receptor expressed in human GP2.3 cells assessed as induction of cAMP at 0.1 to 100 nM preincubated with protease activity quenched SGF up to 4 hrs followed by compound transfer to GP2.3 cells by luciferase reporter gene assay. The format is functional, cell-based. Put shortly: (§1)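 Control samples: simulated gastric fluid neutralized with 10× PBS, or intestinal fluid mixed with acetonitrile/TFA quench solution, before adding peptide. Gastric controls held up to 4 h. Then diluted and tested on luciferin-loaded GP2.3 cells at 100−0.1 nM final, alongside freshly prepared peptide.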
(Reporter assays use an easily measured gene product as a stand-in for the process of interest.)

The target is the same in data set [3]. Nature of the data set: Agonist activity at human PTH1 receptor expressed in human GP2.3 cells assessed as induction of cAMP at 0.1 to 100 nM preincubated with SIF for 10 mins followed by compound transfer to GP2.3 cells by luciferase reporter gene assay. The class given is functional, cell-based. In short, it runs like this: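 Simulated intestinal fluid containing pancreatin, pH 6.8, prepared fresh and kept at 37 °C. Peptide incubated in it as for gastric fluid. Quenched 1:1 with 50% acetonitrile/1% TFA. Quenched samples serially diluted in CO2-independent medium and applied to luciferin-preloaded GP2.3 cells at 100−0.1 nM final. Luminescence read. Two technical replicates.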

The nature of data set [4]: Stability in simulated gastric fluid assessed as pig pepsin-mediated proteolysis at 40 uM after 5 secs by RP-HPLC analysis. Particulars: isolated protein, 5 s. The format is ADME, Sus scrofa. In short, it runs like this:
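Proteolysis quenched by transfer into 10× PBS, pH 7.4, giving 40 μM peptide. Analysed by analytical C18 RP-HPLC, 10–60% acetonitrile/0.1% TFA over 50 min. Intact peptide quantified by integrating its peak. Duplicate reactions run concurrently, standard deviation.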

The target of data set [5] is T1, Parathyroid hormone/parathyroid hormone-related peptide receptor (Homo sapiens). In words: Agonist activity at human PTH1 receptor expressed in human GP2.3 cells assessed as induction of cAMP at 0.1 to 100 nM preincubated with SGF for 5 secs followed by compound transfer to GP2.3 cells by luciferase reporter gene assay. The class given is functional, cell-based. Put shortly: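 Quenched at set times with 10× PBS, diluted into CO2-independent medium, serially 1:10, then added to confluent GP2.3 cells (HEK293, hPTHR1 plus Glosensor cAMP reporter) preloaded 30 min with 0.5 mM D-luciferin. Final 100–0.1 nM. Luminescence read; two technical replicates; variable-slope sigmoidal fit.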

In data set [6] the test system is Mus musculus. Nature of the data set: In vivo induction of excessive bloodstream calcium concentration in CD1 mouse at 20 nmol/kg, sc after 2 hrs by Ca2+/pH analyzer. The format is organism-based. Put shortly: (§2)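 Female CD1 mice (9−12 weeks), n = 5, given 20 nmol/kg subcutaneously in 10 mM citrate/150 mM NaCl/0.05% Tween-80, pH 5.0. Tail vein blood taken before and at times after dosing. Ca2+ measured by Ca2+/pH analyzer. One-way ANOVA with Dunnett's test vs vehicle. Mean ± SEM.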

Data set [7] in a line: Drug metabolism in Sprague-Dawley rat kidney homogenates assessed as protease-mediated metabolite formation at 12 uM after 5 mins by MALDI-TOF-MS analysis. The class given is ADME, tissue-based. Particulars: tissue homogenate. In short, it runs like this: (§3)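 Perfused female Sprague-Dawley kidney homogenate in 50 mM Tris-HCl pH 7.4, diluted to 2.5 mg protein/mL. Peptide spiked at 50 μg/mL (~12 μM) and incubated at 37 °C. Timed samples quenched with equal volume 1% TFA, centrifuged, dried, reconstituted in 0.1% formic acid, mixed with DHB matrix. Fragments identified by MALDI-TOF MS.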

For data set [8], the target named is T1, Parathyroid hormone/parathyroid hormone-related peptide receptor (Homo sapiens). Nature of the data set: Agonist activity at extracellular domain truncate human PTH1 receptor expressed in GD5 cells assessed as induction of cAMP after 12 to 20 mins by luciferase reporter gene assay. The format is functional, cell-based. In short, it runs like this:
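HEK293-derived lines stably expressing Glosensor cAMP reporter plus full-length human PTHR1 (GP2.3) or ECD-truncated PTHR1 (GD5). Confluent monolayers preincubated at room temperature in CO2-independent medium with 0.5 mM D-luciferin until baseline stable (30 min), then varied agonist concentrations added. Maximal luminescence (12−20 min) used for sigmoidal variable-slope fits.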

Data set [9] in a line: Half life in Sprague-Dawley rat kidney homogenates at 12 uM by HPLC-MS analysis. The format is ADME, tissue-based. Put shortly:
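Kidney homogenate (2.5 mg protein/mL, pH 7.4 Tris) spiked with peptide at 50 μg/mL (~12 μM), 37 °C, sampled 0−120 min. […] C18 UHPLC–Orbitrap MS quantified via y32 ion area ratio against calibration standards. Exponential decay fit, mean ± SD of two replicates.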

Data set [10] concerns the target T1, Parathyroid hormone/parathyroid hormone-related peptide receptor (Homo sapiens). In words: Agonist activity at human PTH1 receptor expressed in human GP2.3 cells assessed as induction of cAMP at 0.1 to 100 nM preincubated with protease activity quenched SIF followed by compound transfer to GP2.3 cells by luciferase reporter gene assay. The class given is functional, cell-based. Put shortly: as §1

Data set [11] is described as follows: Drug metabolism in Sprague-Dawley rat kidney homogenates assessed as protease mediated-drug degradation at 12 uM up to 15 mins by MALDI-TOF-MS analysis. The format is ADME, tissue-based. Particulars: tissue homogenate. Put shortly: as §3
Data set [12] in a line: Drug metabolism in Sprague-Dawley rat kidney homogenates assessed as protease mediated-drug degradation at 12 uM up to 5 mins by MALDI-TOF-MS analysis. The format is ADME, tissue-based. The note with it: tissue homogenate. Put shortly:
as §3

Data set [13] deals with Blood. Nature of the data set: Drug level in CD1 mouse blood at 20 nmol/kg, sc measured up to 2 hrs. The class given is ADME, organism-based. Particulars: in vivo. Put shortly:
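Female CD1 mice, n = 5, 20 nmol/kg subcutaneously in citrate/NaCl/Tween-80 vehicle, pH 5.0. 2 μL serum from timed bleeds, mixed with CO2-independent medium, added to GP2.3 cells. Luminescence converted to peptide concentration via a standard curve.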

The target in data set [14] is T1, Parathyroid hormone/parathyroid hormone-related peptide receptor (Homo sapiens). Nature of the data set: Agonist activity at human PTH1 receptor expressed in human GP2.3 cells assessed as induction of cAMP after 12 to 20 mins by luciferase reporter gene assay relative to PTH(1 to 34 residues)-NH2. The class given is functional, cell-based.
The test system of data set [15] is Mus musculus. In words: In vivo induction of excessive bloodstream calcium concentration in CD1 mouse at 20 nmol/kg, sc up to 2 hrs by Ca2+/pH analyzer. The format is organism-based. In short, it runs like this:
as §2

Calls of active or inactive are those of the source. The calls are words filed in the database; no cut-off is given here. Numbered stars: 1 amine (or outer) side, 2 acyl side, 3 side chain; on linkers, the order of the positions; unused ones are H or OH. Square brackets hold non-standard residues; d marks the D form. Peptide text beside a SMILES is read from it. * marks the point of attachment. NH(1S,2S-2-CONH2-cPent) = NC(=O)[C@H]1CCC[C@@H]1N*; X1 = O=C([C@H]1CCC[C@@H]1N[*:1])[*:2]; X2 = O=C([C@H]1CNC[C@@H]1N[*:1])[*:2]

As a reminder, the half-life is how long it takes for the measured level to halve.

As for `CC[C@H](C)[C@H](NC(=O)[C@H](CCC(=O)O)NC(=O)[C@H](CO)NC(=O)[C@@H](NC(=O)[C@@H](N)CO)C(C)C)C(=O)N[C@@H](CCC(N)=O)C(=O)N[C@@H](CC(C)C)C(=O)N[C@@H](CCSC)C(=O)N[C@@H](Cc1cnc[nH]1)C(=O)N[C@@H](CC(N)=O)C(=O)N[C@@H](CC(C)C)C(=O)NCC(=O)N[C@@H](CCCCN)C(=O)N[C@@H](Cc1cnc[nH]1)C(=O)N[C@@H](CC(C)C)C(=O)N[C@@H](CC(N)=O)C(=O)N[C@@H](CO)C(=O)N[C@@H](CCSC)C(=O)N[C@@H](CCC(=O)O)C(=O)N[C@@H](CCCNC(=N)N)C(=O)N[C@H](C(=O)N[C@@H](CCC(=O)O)C(=O)N[C@@H](Cc1c[nH]c2ccccc12)C(=O)N[C@@H](CC(C)C)C(=O)N[C@@H](CCCNC(=N)N)C(=O)N[C@@H](CCCCN)C(=O)N[C@@H](CCCCN)C(=O)N[C@@H](CC(C)C)C(=O)N[C@@H](CCC(N)=O)C(=O)N[C@@H](CC(=O)O)C(=O)N[C@H](C(=O)N[C@@H](Cc1cnc[nH]1)C(=O)N[C@@H](CC(N)=O)C(=O)N[C@@H](Cc1ccccc1)C(N)=O)C(C)C)C(C)C`, the inhibition result in data set [1] is “Active”. For the same compound, the outcome in data set [2], in data set [8] and in data set [10] was Active. For the same compound, the result in [3] and in data set [5] was inactive. Also, the Stability result in [4] is given as “Unstable”. Moreover, the Activity entry in [6] is “Non-Toxic”. The Drug metabolism result in data set [7], in data set [11] and in [12] was “Metabolite_Detected” in each case. In addition, in data set [9], the half-life at 12 µM was found to be 1.9 min.

Take `CC[C@H](C)[C@H](NC(=O)[C@H](CCC(=O)O)NC(=O)[C@H](CO)NC(=O)[C@@H](NC(=O)[C@@H](N)CO)C(C)C)C(=O)N[C@@H](CCC(N)=O)C(=O)N[C@@H](CC(C)C)C(=O)N[C@@H](CCSC)C(=O)N[C@@H](Cc1cnc[nH]1)C(=O)N[C@@H](CC(N)=O)C(=O)N[C@@H](CC(C)C)C(=O)NCC(=O)N[C@@H](CCCCN)C(=O)N[C@H]1CCC[C@@H]1C(=O)N[C@@H](CC(C)C)C(=O)N[C@@H](CC(N)=O)C(=O)N[C@@H](CO)C(=O)N[C@H]1CCC[C@@H]1C(=O)N[C@@H](CCC(=O)O)C(=O)N[C@@H](CCCNC(=N)N)C(=O)N[C@H](C(=O)N[C@H]1CNC[C@@H]1C(=O)N[C@@H](Cc1c[nH]c2ccccc12)C(=O)N[C@@H](CC(C)C)C(=O)N[C@@H](CCCNC(=N)N)C(=O)N[C@H]1CNC[C@@H]1C(=O)N[C@@H](CCCCN)C(=O)N[C@@H](CC(C)C)C(=O)N[C@@H](CCC(N)=O)C(=O)N[C@H]1CCC[C@@H]1C(=O)N[C@H](C(=O)N[C@@H](Cc1cnc[nH]1)C(=O)N[C@@H](CC(N)=O)C(=O)N[C@H]1CCC[C@@H]1C(N)=O)C(C)C)C(C)C` (H-SVSEIQLMHNLGK[X1]LNS[X1]ERV[X2]WLR[X2]KLQ[X1]VHN-{NH(1S,2S-2-CONH2-cPent)}): in [1], the inhibition result is “Active”. Besides, the Drug uptake result in [13] is recorded as “Active”. Besides, the fold change (FC) in [14] is 3.2. Moreover, the Activity entry in data set [6] is on record as “Non-Toxic”; in [15] it was “Toxic”.

`CC[C@H](C)[C@H](NC(=O)[C@H](CCC(=O)O)NC(=O)[C@H](CO)NC(=O)[C@@H](NC(=O)[C@@H](N)CO)C(C)C)C(=O)N[C@@H](CCC(N)=O)C(=O)N[C@@H](CC(C)C)C(=O)N[C@@H](CCSC)C(=O)N[C@@H](Cc1cnc[nH]1)C(=O)N[C@@H](CC(N)=O)C(=O)N[C@@H](CC(C)C)C(=O)NCC(=O)N[C@@H](CCCCN)C(=O)N[C@H](CC(=O)N[C@@H](CC(C)C)C(=O)N[C@@H](CC(N)=O)C(=O)N[C@@H](CO)C(=O)N[C@@H](CCSC)CC(=O)N[C@@H](CCC(=O)O)C(=O)N[C@@H](CCCNC(=N)N)C(=O)N[C@H](C(=O)N[C@@H](CCC(=O)O)CC(=O)N[C@@H](Cc1c[nH]c2ccccc12)C(=O)N[C@@H](CC(C)C)C(=O)N[C@@H](CCCNC(=N)N)C(=O)N[C@@H](CCCCN)CC(=O)N[C@@H](CCCCN)C(=O)N[C@@H](CC(C)C)C(=O)N[C@@H](CCC(N)=O)C(=O)N[C@@H](CC(=O)O)CC(=O)N[C@H](C(=O)N[C@@H](Cc1cnc[nH]1)C(=O)N[C@@H](CC(N)=O)C(=O)N[C@H](CC(N)=O)Cc1ccccc1)C(C)C)C(C)C)Cc1c[nH]c2ccccc12`: the result in [2] and in data set [10] was Active. For the same compound, the fold change (FC) in data set [14] amounted to 2.1. Further, the Stability entry in data set [4] is “Unstable”. Moreover, the outcome in data set [5] was inactive.
